Assay outcomes deposited in PubChem BioAssay by several laboratories.
PolyA inhibitor = inhibitors of polyadenylation in S. cerevisiae. activity score, % at 12 µM. AID 1875. S. cerevisiae SKY197-pL101 polyadenylation reporter, beta-gal luminescence; efflux-impaired pdr1/pdr3 knockout yeast; score 100 = 6 SD above DMSO. hit rate 0.02% among 300,000;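 active means lowest replicate activity score at least 50, where 100 means six control SD above control mean; inconclusive means lowest score under 50 but half or more replicates reach 50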;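 further: yeast exposed to compound for 9 h at 30 °C; higher score means more reporter readthrough which indicates perturbed polyadenylation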
proCasp3 act = activates human procaspase-3; recombinant procaspase-3 D3A, Ac-DEVD-pNA absorbance 405 nm; AID 463141; activation, % at 8.5 µM; hit rate 0.11% among 330,000;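 active means activation above the mean of all tested compounds plus 3 SD, cut at about 21% in these data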;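 further: 0% = DMSO alone and 100% = DMSO wells spiked with extra 5 µM PC-3 D3A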
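Assay system: Procaspase-3 D3A mutant, all three cleavage aspartates alanine. Buffer or medium: Zinc-free HEPES saline buffer with Triton X-100. Times: 1 h compound preincubation, 2 h substrate hydrolysis at 25 °C. Measured by: 405 nm absorbance of p-nitroaniline, reads at 0 and 120 min. Read-out basis: percent activation relative to control range. Replicates: singlicate.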
AHR activator = human AHR activation; AID 2796; P35869; hit rate 2.5% among 320,000; activation, % at 5 µM; AHR-responsive luciferase reporter cells, luminescence; in the data active means activation above about 47%;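 further: 0% = vehicle wells and 100% = reference agonist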
Target sequence (P35869 whole entry, looked up): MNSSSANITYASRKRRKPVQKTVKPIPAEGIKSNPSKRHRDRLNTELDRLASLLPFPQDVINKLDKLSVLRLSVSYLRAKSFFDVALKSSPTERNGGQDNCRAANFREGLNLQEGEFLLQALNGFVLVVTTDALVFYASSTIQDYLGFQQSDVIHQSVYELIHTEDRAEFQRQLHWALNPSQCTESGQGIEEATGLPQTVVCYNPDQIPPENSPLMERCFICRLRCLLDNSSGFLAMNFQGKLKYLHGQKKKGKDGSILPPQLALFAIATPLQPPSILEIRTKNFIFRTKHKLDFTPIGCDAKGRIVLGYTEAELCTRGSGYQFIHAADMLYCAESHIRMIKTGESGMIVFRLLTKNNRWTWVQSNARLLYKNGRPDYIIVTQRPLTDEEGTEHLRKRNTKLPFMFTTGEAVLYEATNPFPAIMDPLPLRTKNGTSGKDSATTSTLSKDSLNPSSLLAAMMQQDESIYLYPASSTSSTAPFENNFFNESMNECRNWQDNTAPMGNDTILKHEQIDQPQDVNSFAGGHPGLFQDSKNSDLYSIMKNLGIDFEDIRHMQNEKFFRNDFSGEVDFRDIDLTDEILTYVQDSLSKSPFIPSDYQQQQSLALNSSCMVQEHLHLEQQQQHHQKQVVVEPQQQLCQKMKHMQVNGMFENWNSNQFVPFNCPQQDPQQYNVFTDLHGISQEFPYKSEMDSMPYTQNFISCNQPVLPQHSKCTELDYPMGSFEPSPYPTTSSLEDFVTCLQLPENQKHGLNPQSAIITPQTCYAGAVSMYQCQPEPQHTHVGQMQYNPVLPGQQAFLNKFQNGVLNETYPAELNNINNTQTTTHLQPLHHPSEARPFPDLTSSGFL
proCasp7 act = activates human procaspase-7, counter-screen for procaspase-3 activators. activation, % at 8.5 µM. hit rate 0.093% among 330,000. P55210. recombinant procaspase-7, Ac-DEVD-pNA absorbance 405 nm; D23A/D198A/D206A triple mutant, cannot self-cleave; scale: DMSO 0, 5 µM enzyme 100;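 active means percent activation above the screen-wide mean plus 3 SD, cut at about 25% in these data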
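Assay system – Uncleavable procaspase-7 mutant enzyme · Quantity – 2 µM procaspase-7 mutant as dispensed · Times – 1 h preincubation, 2 h reaction · Dosing – single nominal 8.5 µM compound dose, 0.8% DMSO final · Buffer or medium – Zinc-free 50 mM HEPES buffer, pH 7.4, with NaCl and Triton X-100 · Detection – Epi-absorbance of released pNA at 405 nm, two timepoints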
AHR act cf = human AHR activation, confirmation. shares compounds with AHR activator. human cells, AHR-responsive luciferase reporter, luminescence. activation, % at 9 µM. hit rate 87% among 2,300; in the data active means activation above about 49%;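 further: HepG2 hepatoma cells carrying a DRE-driven firefly luciferase reporter; 0% = vehicle wells and 100% = reference agonist wells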
PXR act counter = PXR activation, counter-screen for AHR activators. activation, % at 11.6 µM. AID 434939. hit rate 88% among 2,300. cell-based PXR reporter, luciferase luminescence. shares compounds with AHR activator; in the data active means activation above about 11%;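 further: human hepatoma DPX-2 cells expressing full-length human PXR; 0% = DMSO and 100% = reference agonist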
* = called active by the depositor. In the library only some 2.6% were active in any assay of this set; here they are far more common.

CCc1ccc(Nc2cc(C)nc3ncnn23)cc1 was read as PolyA inhibitor 5, proCasp3 act -1, AHR activator 3 and proCasp7 act 11.
For CN(CC(=O)Nc1ccc(F)cc1)C(=O)CN1C(=O)NC2(CCCc3ccccc32)C1=O (stereo not given) the results were PolyA inhibitor 6, proCasp3 act 6, AHR activator 4 and proCasp7 act 2.
For Cn1c(SCC(=O)Nc2cccc(F)c2)nnc1-c1cccnc1 the results were PolyA inhibitor 3, proCasp3 act -9, AHR activator 34 and proCasp7 act -11.
For C/C(=N/NC(=O)CNc1ccc(C)cc1)c1ccc(Br)s1 the results were PolyA inhibitor -13, proCasp3 act -6, AHR activator 83*, proCasp7 act -10, AHR act cf 61* and PXR act counter 15*.
Screening O=C(Nc1ccc(Cl)cc1F)c1cccc2ccccc12 returned PolyA inhibitor -1, proCasp3 act 0, AHR activator 100*, proCasp7 act -1, AHR act cf 119* and PXR act counter 12*.
For Cc1[nH]n(-c2ccccc2)c(=O)c1N=Nc1ccccc1O the results were PolyA inhibitor -5.
`O=c1[nH]cnc2c1sc1nc(C(F)F)cc(-c3ccccc3)c12` gave proCasp3 act 8, AHR activator 106*, proCasp7 act 12, AHR act cf 76* and PXR act counter 10*.
`Cc1cccc(/C=N/NC(=O)c2cccc(NC(=O)c3ccccc3)c2)n1` gave PolyA inhibitor 6, proCasp3 act -1, AHR activator 106*, proCasp7 act 22, AHR act cf 102* and PXR act counter 28*.
`CN(C)CCNC(=O)c1cc2c(s1)-c1ccccc1OC2` gave PolyA inhibitor 26, proCasp3 act 3, AHR activator 5 and proCasp7 act 3.
For O=C(Nc1ccc2ccccc2c1)c1ccc(Cl)cc1Cl the results were PolyA inhibitor 0, proCasp3 act -7, AHR activator -6 and proCasp7 act 5.
`COc1cccc(NC(=O)CSc2nc3n[nH]c(C)c3c(=N)n2-c2cccc(OC)c2)c1` gave PolyA inhibitor 11, proCasp3 act -1, AHR activator 19 and proCasp7 act -6.
Screening O=C1OCCN1C(=O)[C@H]1[C@H](c2ccc(Cl)cc2)C(c2ccccc2)=NN1c1ccccc1 returned proCasp3 act -4 and proCasp7 act -5.
Screening COc1ccc(NC(=O)c2ccc(Cl)nc2)cc1S(=O)(=O)N1CCCCC1 returned PolyA inhibitor -6, proCasp3 act 1, AHR activator 121*, proCasp7 act 10, AHR act cf 85* and PXR act counter 63*.
Screening CCC(C)(C)C1CCC2(CC1)NC(=O)N(CC(=O)N(C)Cc1ccc(OC(F)F)cc1)C2=O (stereo not given) returned PolyA inhibitor 6, proCasp3 act -8, AHR activator -1 and proCasp7 act 5.
Screening Cc1ccsc1C1CC(=O)Nc2ccccc2S1 (stereo not given) returned PolyA inhibitor 0, proCasp3 act -3, AHR activator 88*, proCasp7 act 4, AHR act cf 112* and PXR act counter 39*.
Screening O=C(CCCl)Nc1nc2c(s1)CCc1ccccc1-2 returned PolyA inhibitor -10, proCasp3 act 1, AHR activator 99*, proCasp7 act -3, AHR act cf 112* and PXR act counter 31*.
Cc1cc(SCC(=O)N/N=C/c2cccnc2)nc2c(C)cccc12 was read as PolyA inhibitor 5, proCasp3 act -3, AHR activator 10 and proCasp7 act 11.
For CC1CCN(C(=O)c2cc(-c3ccco3)on2)CC1 the results were PolyA inhibitor 5, proCasp3 act 1, AHR activator 97*, proCasp7 act 4, AHR act cf 128* and PXR act counter 31*.
CCN(CC(=O)Nc1ccccc1OC)C(=O)CSCC(=O)Nc1ccc(OC)cc1 was read as PolyA inhibitor -4, proCasp3 act 9, AHR activator 8 and proCasp7 act 3.
Screening O=[N+]([O-])c1cc(-c2nc(-c3ccncc3)no2)cc([N+](=O)[O-])c1 returned PolyA inhibitor -36, proCasp3 act -7, AHR activator 90*, proCasp7 act 2 and AHR act cf 72*.
Screening Cn1ncc(Cl)c1C(=O)Nc1cccc(Cl)c1 returned PolyA inhibitor 4, proCasp3 act -4, AHR activator 84*, proCasp7 act -3, AHR act cf 106* and PXR act counter 23*.
For O=C(CN1CCN(S(=O)(=O)c2cccc(Br)c2)CC1)N1CCCCC1 the results were proCasp3 act 0, AHR activator -1 and proCasp7 act 2.
`COc1ccc(-c2oc3ccc(N4CCOCC4)cc3c2C#Cc2ccc(N)cc2)cc1` gave PolyA inhibitor -19, proCasp3 act 1, AHR activator 95*, proCasp7 act -19 and AHR act cf 52*.
Cc1cc(C(=O)N/N=C/c2ccc(C)s2)n[nH]1 was read as PolyA inhibitor 2, proCasp3 act 1, AHR activator 97*, proCasp7 act -5, AHR act cf 89* and PXR act counter 24*.
For Cc1ccc(C)c(C(=O)O/N=C(\N)c2ccc(Br)cc2)c1 the results were PolyA inhibitor -32, proCasp3 act 0, AHR activator 95*, proCasp7 act 17, AHR act cf 118* and PXR act counter 15*.
`N=C(N)N=Nc1c(O)[nH]c2ccc(Br)cc12` gave PolyA inhibitor 5, proCasp3 act 8, AHR activator 93*, proCasp7 act 1, AHR act cf 88* and PXR act counter 28*.
For Cc1nc(-c2ccccn2)sc1C(=O)Nc1ccc(Cl)c(Cl)c1 the results were PolyA inhibitor -14, proCasp3 act 0, AHR activator 109*, proCasp7 act -32, AHR act cf 57* and PXR act counter 40*.
For CC(C)C[C@H](NC(=O)N1CC(=O)Nc2ccccc21)C(=O)N[C@@H](Cc1ccccc1)C(=O)O the results were PolyA inhibitor -13, proCasp3 act 12, AHR activator 0 and proCasp7 act -7.
`CN(C)c1ccc(Nc2nc(-c3cccnc3)cs2)cc1` gave PolyA inhibitor 9, proCasp3 act -11, AHR activator 90*, proCasp7 act -1, AHR act cf 62* and PXR act counter 27*.
For COC(=O)N/N=C/c1cn(Cc2ccccc2Cl)c2ccccc12 the results were PolyA inhibitor -18, proCasp3 act 3, AHR activator 83*, proCasp7 act -3, AHR act cf 64* and PXR act counter 70*.
